Experimental data published in ChEMBL document CHEMBL4371059 (J Med Chem, 2019).
Calls of active or inactive are those of the source. The calls are words filed in the database; no cut-off is given here.

Columns and labels:
[1] = target: T1, Sigma intracellular receptor 2 (Rattus norvegicus) (UniProt Q5U3Y7); test: Displacement of [3H]DTG from sigma2 receptor in rat liver membranes at 1 uM after 120 mins by scintillation counting method relative to control; format: cell membranes
T1 sequence (whole entry): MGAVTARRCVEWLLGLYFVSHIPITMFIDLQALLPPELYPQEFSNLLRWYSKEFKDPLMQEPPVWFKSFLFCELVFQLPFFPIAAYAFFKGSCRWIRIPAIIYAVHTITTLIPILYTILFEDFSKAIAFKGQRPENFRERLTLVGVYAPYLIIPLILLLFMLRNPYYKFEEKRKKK

Mus musculus [2] = test: (§1) Anti-inflammatory activity against C57BL/6 mouse model of MOG-induced autoimmune encephalomyelitis assessed as CD45-positive leukocytes at 100 uL of 20 uM solution administered ip starting from day 1 post immunization and measured 9 to 16 days post Mycobacterium tuberculosis H37Ra/MOG immunization by flow cytometry (reference value: 4.4%); format: functional
How it was run: (§2)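 C57BL/6 wild-type mice, 8–12 weeks old, were kept under SPF conditions and immunized with MOG peptide. From day 1 after immunization they received a daily ip injection of 100 µl of a 20 µM solution; controls received PBS. Clinical signs were checked daily. Tissues were taken at disease peak, days 12–15 after immunization.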

T-cell [3] = test: Inhibition of PMA/ionomycin-stimulated C57BL/6 mouse T cells activation assessed as CD44-positive cells at 5 ug/ml treated for 48 hrs starting from 12 hrs post PMA/ionomycin stimulation by flow cytometry (reference value: 9.6%); format: functional; set-up: scale not given: the % may be the effect or the level left
T-cell [4] = test: Anti-inflammatory activity in PMA/ionomycin-stimulated human PBMC-derived T cells assessed as reduction in IFNgamma production at 5 ug/ml treated for 48 hrs starting from 12 hrs post PMA/ionomycin stimulation by flow cytometry; format: functional, cell-based
How it was run: (§3)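 PBMC were prepared from heparinized blood of healthy donors by Ficoll gradient, and DC or T cells were negatively enriched with magnetic kits. Cells were activated 12 h with PMA (5 ng/ml) plus ionomycin (500 ng/ml), then cultured 48 h with compound or PBS. Flow cytometry was gated on HLA-DR⁺CD11c⁺ for DC and CD3⁺ for T cells, with intracellular IFN-γ; n=3 donors.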

Mus musculus [5] = test: as §1, with “reduction in immune cell infiltration in to lumbar spinal cord” for “CD45-positive leukocytes”, “hematoxylin and eosin staining based microscopic method” for “flow cytometry (reference value: 4.4%)”; format: functional, organism-based; how it was run: as §2
T-cell [6] = test: Inhibition of PMA/ionomycin-stimulated C57BL/6 mouse T cells activation assessed as CD69-positive cells at 5 ug/ml treated for 48 hrs starting from 12 hrs post PMA/ionomycin stimulation by flow cytometry (reference value: 37.2%); format: functional; set-up: scale not given: the % may be the effect or the level left
Mus musculus [7] = test: as §1, with “inhibition of development of clinical symptoms” for “CD45-positive leukocytes”, “immunization” for “immunization by flow cytometry (reference value: 4.4%)”; format: functional, organism-based; how it was run: as §2
Mus musculus [8] = test: as §1, with “reduction in TH17 cell population in lumbar spinal cord” for “CD45-positive leukocytes”, “immunofluorescence microscopic method” for “flow cytometry (reference value: 4.4%)”; format: functional, organism-based; how it was run: as §2
Dendritic cell [9] = test: Anti-inflammatory activity in PMA/ionomycin-stimulated human PBMC-derived dendritic cells assessed as reduction in IFNgamma production at 5 ug/ml treated for 48 hrs starting from 12 hrs post PMA/ionomycin stimulation by flow cytometry; format: functional, cell-based; how it was run: as §3
Mus musculus [10] = test: as §1, with “reduction in inflammatory foci in lumbar spinal cord” for “CD45-positive leukocytes”, “hematoxylin and eosin staining based microscopic method” for “flow cytometry (reference value: 4.4%)”; format: functional, organism-based; how it was run: as §2
[11] = target: T2, Sigma intracellular receptor 2 (Rattus norvegicus, UniProt Q5U3Y7); test: Displacement of [3H]DTG from sigma2 receptor in rat liver membranes after 120 mins by scintillation counting method; format: cell membranes
T2 sequence (Q5U3Y7 whole entry): T1 sequence (whole entry)

Dendritic cell [12] = test: Anti-inflammatory activity in PMA/ionomycin-stimulated C57BL/6 mouse bone marrow derived dendritic cells assessed as reduction in IFNgamma production at 5 ug/ml treated for 48 hrs starting from 12 hrs post PMA/ionomycin stimulation by flow cytometry; format: functional, cell-based
How it was run: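 Bone marrow from tibias and femurs was cultured 9 days with GM-CSF (150 U/ml) and IL-4 (75 U/ml). From day 7 to day 9, cells were stimulated with PMA (5 ng/ml) plus ionomycin (500 ng/ml) with or without compound. On day 9, cells were gated on MHC-II⁺CD11c⁺ and stained for intracellular IFN-γ; n=5 mice.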

T-cell [13] = test: Immunomodulatory activity in PMA/ionomycin-stimulated human PBMC-derived T cells assessed as increase in IL-10 production at 5 ug/ml treated for 48 hrs starting from 12 hrs post PMA/ionomycin stimulation; format: functional, cell-based
How it was run: (§4)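 Human PBMC-derived cells from healthy donors were activated with PMA (5 ng/ml) plus ionomycin (500 ng/ml), then cultured with compound or PBS. Cytokines were quantified in the culture supernatants; n=3 donors.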

Dendritic cell [14] = test: Immunomodulatory activity in PMA/ionomycin-stimulated C57BL/6 mouse bone marrow derived dendritic cells assessed as increase in IL-10 production at 5 ug/ml treated for 48 hrs starting from 12 hrs post PMA/ionomycin stimulation; format: functional, cell-based
T-cell [15] = test: Anti-inflammatory activity in PMA/ionomycin-stimulated C57BL/6 mouse T cells assessed as reduction in IFNgamma production at 5 ug/ml treated for 48 hrs starting from 12 hrs post PMA/ionomycin stimulation by flow cytometry; format: functional, cell-based
How it was run: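 Total T cells were isolated from wild-type mouse lymph nodes with a Pan T cell kit. Cells were activated 12 h with PMA (5 ng/ml) plus ionomycin (500 ng/ml), then cultured 48 h with compound or PBS. Analysis was by flow cytometry gated on CD3, with intracellular IFN-γ after permeabilization; n=5 mice.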

Dendritic cell [16] = test: Immunomodulatory activity in PMA/ionomycin-stimulated human PBMC-derived dendritic cells assessed as increase in IL-10 production at 5 ug/ml treated for 48 hrs starting from 12 hrs post PMA/ionomycin stimulation; format: functional, cell-based; how it was run: as §4
T-cell [17] = test: Immunomodulatory activity in PMA/ionomycin-stimulated C57BL/6 mouse T cells assessed as increase in IL-10 production at 5 ug/ml treated for 48 hrs starting from 12 hrs post PMA/ionomycin stimulation; format: functional, cell-based
How it was run: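 Mouse lymph-node T cells were activated 12 h with PMA (5 ng/ml) plus ionomycin (500 ng/ml), then cultured 48 h with compound or PBS. Secreted cytokines were measured in the culture supernatants; n=5 mice per group.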

Compound: CCN1CCN(C(=O)Cc2ccc(Cl)c(Cl)c2)[C@H]2[C@@H]1CCC[C@@H]2N1CCCC1 (relative stereo)
- inhibition [1]: 16%

Compound: CC(C)(C)OC(=O)N1CCN(C(=O)Cc2ccc(Cl)c(Cl)c2)[C@@H]2[C@@H](N3CCCC3)CCC[C@@H]21 (racemic)
- inhibition [1]: 16%

Compound: O=C(Cc1ccc(Cl)c(Cl)c1)N1CCN(CCF)[C@H]2CCC[C@H](N3CCCC3)[C@H]21 (racemic)
- inhibition [1]: 3%

Compound: O=C(Cc1ccc(Cl)c(Cl)c1)N1CCN(Cc2ccc(F)cc2)[C@H]2CCC[C@H](N3CCCC3)[C@H]21 (racemic)
- inhibition [1]: 0%

Compound: O=C(Cc1ccc(Cl)c(Cl)c1)N1CCN[C@H]2CCC[C@H](N3CCCC3)[C@H]21 (racemic)
- Activity (Mus musculus [2]): 0.5%
- Activity (T-cell [3]): 7.6%
- Activity (T-cell [4]): inactive
- Activity (Mus musculus [5]): Active
- Activity (T-cell [6]): 25.6%
- inhibition (Mus musculus [7]): Active
- Activity (Mus musculus [8]): Active
- inhibition [1]: 5%
- Activity (Dendritic cell [9]): inactive
- Activity (Mus musculus [10]): Active

Compound: CCCN1CCN(C(=O)Cc2ccc(Cl)c(Cl)c2)[C@@H]2[C@@H](N3CCCC3)CCC[C@@H]21 (racemic)
- Ki [11]: 2400 nM

Compound: O=C(Cc1ccc(Cl)c(Cl)c1)N1CCN(Cc2cn(CCF)nn2)[C@H]2CCC[C@H](N3CCCC3)[C@H]21 (racemic)
- Activity (Mus musculus [2]): 0.2%
- Activity (Dendritic cell [12]): Active
- Activity (T-cell [3]): 10.4%
- Activity (T-cell [4]): Active
- Activity (T-cell [13]): Active
- Activity (Mus musculus [5]): Active
- Activity (Dendritic cell [14]): Active
- Activity (T-cell [15]): Active
- Activity (Dendritic cell [16]): Active
- Activity (T-cell [6]): 14.8%
- inhibition (Mus musculus [7]): Active
- Activity (T-cell [17]): Active
- Activity (Mus musculus [8]): Active
- inhibition [1]: 0%
- Activity (Dendritic cell [9]): Active
- Activity (Mus musculus [10]): Active

Compound: O=C(Cc1ccc(Cl)c(Cl)c1)N1CCN(C(=O)COCCF)[C@H]2CCC[C@H](N3CCCC3)[C@H]21 (relative stereo)
- inhibition [1]: 0%

Compound: O=C(Cc1ccc(Cl)c(Cl)c1)N1CCN(CCCCF)[C@H]2CCC[C@H](N3CCCC3)[C@H]21 (racemic)
- inhibition [1]: 8%

Compound: COC(=O)N1CCN(C(=O)Cc2ccc(Cl)c(Cl)c2)[C@@H]2[C@@H](N3CCCC3)CCC[C@@H]21 (racemic)
- inhibition [1]: 8%

Compound: CN1CCN(C(=O)Cc2ccc(Cl)c(Cl)c2)[C@H]2[C@@H]1CCC[C@@H]2N1CCCC1
- inhibition [1]: 4%

Compound: CCCCN1CCN(C(=O)Cc2ccc(Cl)c(Cl)c2)[C@@H]2[C@@H](N3CCCC3)CCC[C@@H]21 (racemic)
- Ki [11]: 1300 nM
